Assay in all cases: PAFAH2 inhibition and serine hydrolase selectivity, late-stage follow-up, cell lysate, fluorescence, gel-based ABPP, BW5147 T-cell proteome, powder samples (AID 504513);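 further: 0% = DMSO-only band intensity and 100% = blank gel background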
One test relates to ABHD11. Particulars: BW5147 mouse T-cell proteome, FP-Rh gel ABPP, stronger effect = higher value. The essentials:
(§1)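 assay system = mouse BW5147 T-cell soluble lysate | amount = 1 mg/mL soluble protein | schedule = compound pretreatment 30 min, then 30 min probe labelling at 25 °C | measured by = in-gel fluorescence of probe-labelled bands, integrated optical density | evaluation = percent band labelling lost versus DMSO control | control set = DMSO-only sample as high, blank gel area as low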

A further test concerns APEH. Particulars: BW5147 mouse T-cell proteome, FP-Rh gel ABPP, stronger effect = higher value. The method, boiled down: as §1
The test system of the next test is ESD. Particulars: BW5147 mouse T-cell proteome, FP-Rh gel ABPP, stronger effect = higher value. The essentials: as §1
In another test the test system is LYPLA1. Particulars: BW5147 mouse T-cell proteome, FP-Rh gel ABPP, stronger effect = higher value. The method, boiled down: as §1
The target of test [1] is Platelet-activating factor acetylhydrolase 2, cytoplasmic (Mus musculus) (UniProt Q8VDG7). The settings on record: FP-Rh gel ABPP, stronger effect = higher value. The method, boiled down:
as §1

The source made the active and inactive calls.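 How the source made its calls: active means PAFAH2 inhibition at least 50% at 0.2 µM with under 50% on each related off-target enzyme; inactive means the rest, including PAFAH2 hits that also hit off-targets.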

One may read the inhibition as the drop in the measured response relative to a control, in per cent.

Chain of Platelet-activating factor acetylhydrolase 2, cytoplasmic (Mus musculus) (Q8VDG7 whole entry, looked up): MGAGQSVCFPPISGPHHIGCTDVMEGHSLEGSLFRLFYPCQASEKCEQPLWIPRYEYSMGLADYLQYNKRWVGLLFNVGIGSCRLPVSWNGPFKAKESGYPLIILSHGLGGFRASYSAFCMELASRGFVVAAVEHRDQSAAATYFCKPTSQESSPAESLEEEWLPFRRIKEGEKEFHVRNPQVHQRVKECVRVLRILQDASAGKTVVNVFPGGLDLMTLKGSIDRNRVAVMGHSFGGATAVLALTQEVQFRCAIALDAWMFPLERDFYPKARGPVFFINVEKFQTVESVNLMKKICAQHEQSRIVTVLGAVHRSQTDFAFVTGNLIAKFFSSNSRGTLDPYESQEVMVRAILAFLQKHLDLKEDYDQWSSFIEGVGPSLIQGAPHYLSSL

For the compound `O=C(N(c1ccccc1)c1ccccc1)n1ccnn1`, the inhibition in the test on ABHD11 (at 1 µM) is 100%; with ABHD11 (inhibition, at 0.02 µM) it was 0%; in the test on ABHD11 (inhibition, at 0.2 µM), 50%; in the test with APEH (at 1 µM), 0% (inactive); in the test on APEH (inhibition, at 0.02 µM), 0%; in the test on APEH (inhibition, at 0.2 µM), 0%. The inhibition in the test with ESD (at 1 µM) is 0% (inactive); in the test on ESD (inhibition, at 0.02 µM), 0%; in the test with ESD (inhibition, at 0.2 µM), 0%; with LYPLA1 (at 1 µM), 0% (inactive); in the test with LYPLA1 (inhibition, at 0.02 µM), 0%; in the test on LYPLA1 (inhibition, at 0.2 µM), 0%. Besides, the inhibition in test [1] (PAFAH2, at 1 µM) is 0% (inactive); in test [1] (PAFAH2, inhibition, at 0.02 µM) it was 0%; in test [1] (PAFAH2, inhibition, at 0.2 µM), 0%.

Take `CN(C)C(=O)n1ccnn1`: the inhibition with ABHD11 (at 1 µM) is 0% (inactive); in the test with ABHD11 (inhibition, at 0.02 µM) it was 0%; in the test on ABHD11 (inhibition, at 0.2 µM), 0%; with APEH (at 1 µM), 0% (inactive); in the test with APEH (inhibition, at 0.02 µM), 0%; in the test on APEH (inhibition, at 0.2 µM), 0%. Moreover, the inhibition in the test with ESD (at 1 µM) is 0% (inactive); with ESD (inhibition, at 0.02 µM) it was 0%; in the test with ESD (inhibition, at 0.2 µM), 0%; with LYPLA1 (at 1 µM), 0% (inactive); with LYPLA1 (inhibition, at 0.02 µM) it was 0%; in the test on LYPLA1 (inhibition, at 0.2 µM), 0%. The inhibition in test [1] (PAFAH2, at 1 µM) was 0% (inactive); in test [1] (PAFAH2, inhibition, at 0.02 µM), 0%; in test [1] (PAFAH2, inhibition, at 0.2 µM), 0%.

Regarding `CN1CCN(C(=O)n2ccnn2)CC1`, the inhibition with ABHD11 (at 1 µM) is 50% (inactive); in the test with ABHD11 (inhibition, at 0.02 µM) it was 0%; in the test on ABHD11 (inhibition, at 0.2 µM), 0%; in the test with APEH (at 1 µM) it was 0% (inactive); with APEH (inhibition, at 0.02 µM), 0%; with APEH (inhibition, at 0.2 µM) it was 0%. Moreover, the inhibition is 0% (inactive) with ESD (at 1 µM); 0% in the test on ESD (inhibition, at 0.02 µM); 0% in the test on ESD (inhibition, at 0.2 µM); 0% (inactive) in the test with LYPLA1 (at 1 µM); 0% with LYPLA1 (inhibition, at 0.02 µM); 0% in the test with LYPLA1 (inhibition, at 0.2 µM). In addition, the inhibition in test [1] (PAFAH2, at 1 µM) was 0% (inactive); in test [1] (PAFAH2, inhibition, at 0.02 µM) it was 0%; in test [1] (PAFAH2, inhibition, at 0.2 µM), 0%.

On to `O=C(N1CCCC1)n1ncc(-c2ccc(-c3ccccc3)cc2)n1`, for which the inhibition with ABHD11 (at 1 µM) is 0% (inactive); in the test on ABHD11 (inhibition, at 0.02 µM), 0%; in the test with ABHD11 (inhibition, at 0.2 µM), 0%; in the test with APEH (at 1 µM), 0% (inactive); in the test with APEH (inhibition, at 0.02 µM) it was 0%; in the test on APEH (inhibition, at 0.2 µM) it was 0%. Moreover, the inhibition in the test with ESD (at 1 µM) is 0% (inactive); in the test on ESD (inhibition, at 0.02 µM), 0%; in the test on ESD (inhibition, at 0.2 µM) it was 0%; in the test with LYPLA1 (at 1 µM) it was 0% (inactive); with LYPLA1 (inhibition, at 0.02 µM) it was 0%; in the test with LYPLA1 (inhibition, at 0.2 µM), 0%. Also, the inhibition in test [1] (PAFAH2, at 1 µM) is 100%; in test [1] (PAFAH2, inhibition, at 0.02 µM) it was 100%; in test [1] (PAFAH2, inhibition, at 0.2 µM), 100%.

As to `O=C(n1ccnn1)n1c2ccccc2c2ccccc21`, the inhibition was 0% (inactive) in the test on ABHD11 (at 1 µM); 0% in the test with ABHD11 (inhibition, at 0.02 µM); 0% with ABHD11 (inhibition, at 0.2 µM); 0% (inactive) with APEH (at 1 µM); 0% with APEH (inhibition, at 0.02 µM); 0% in the test on APEH (inhibition, at 0.2 µM). Moreover, the inhibition is 0% (inactive) in the test on ESD (at 1 µM); 0% with ESD (inhibition, at 0.02 µM); 0% in the test with ESD (inhibition, at 0.2 µM); 0% (inactive) in the test with LYPLA1 (at 1 µM); 0% in the test with LYPLA1 (inhibition, at 0.02 µM); 0% in the test on LYPLA1 (inhibition, at 0.2 µM). Further, the inhibition in test [1] (PAFAH2, at 1 µM) is 0% (inactive); in test [1] (PAFAH2, inhibition, at 0.02 µM), 0%; in test [1] (PAFAH2, inhibition, at 0.2 µM), 0%.

On to `O=C(N1CCCCC1)n1ccnn1`, for which the inhibition in the test on ABHD11 (at 1 µM) was 50% (inactive); in the test on ABHD11 (inhibition, at 0.02 µM), 0%; in the test with ABHD11 (inhibition, at 0.2 µM), 0%; in the test with APEH (at 1 µM) it was 0% (inactive); with APEH (inhibition, at 0.02 µM), 0%; in the test on APEH (inhibition, at 0.2 µM) it was 0%. Further, the inhibition in the test with ESD (at 1 µM) is 0% (inactive); with ESD (inhibition, at 0.02 µM), 0%; in the test with ESD (inhibition, at 0.2 µM), 0%; in the test with LYPLA1 (at 1 µM) it was 0% (inactive); in the test on LYPLA1 (inhibition, at 0.02 µM) it was 0%; with LYPLA1 (inhibition, at 0.2 µM), 0%. The inhibition in test [1] (PAFAH2, at 1 µM) is 50% (inactive); in test [1] (PAFAH2, inhibition, at 0.02 µM), 0%; in test [1] (PAFAH2, inhibition, at 0.2 µM), 0%.

With `O=C(N1CCOCC1)n1ncc(-c2cc(F)cc(F)c2)n1`, the inhibition is 100% with ABHD11 (at 1 µM); 50% with ABHD11 (inhibition, at 0.02 µM); 100% in the test on ABHD11 (inhibition, at 0.2 µM); 100% in the test with APEH (at 1 µM); 0% in the test with APEH (inhibition, at 0.02 µM); 100% in the test on APEH (inhibition, at 0.2 µM). Further, the inhibition with ESD (at 1 µM) is 50% (inactive); with ESD (inhibition, at 0.02 µM) it was 0%; with ESD (inhibition, at 0.2 µM), 25%; with LYPLA1 (at 1 µM), 0% (inactive); in the test with LYPLA1 (inhibition, at 0.02 µM), 0%; in the test on LYPLA1 (inhibition, at 0.2 µM), 0%. The inhibition was 100% in test [1] (PAFAH2, at 1 µM); 0% in test [1] (PAFAH2, inhibition, at 0.02 µM); 100% in test [1] (PAFAH2, inhibition, at 0.2 µM).

The record behind these values is PubChem BioAssay AID504513 (The Scripps Research Institute Molecular Screening Center, 2011).
